Data on 3 molecules can be found in PMC3969666 (Pharmacognosy Magazine, 2014).

Data set [1] has as its system influenza virus strain A/PR8/34(H1N1). The class given is cell-based, influenza virus A/PR8/34(H1N1) in MDCK cells.
Another data set concerns Caco-2 cells. Put plainly: MTT cytotoxicity test of absorption enhancers with SHL on Caco-2 cells. The class given is cell-based. The conditions noted are these: 24 h, with addition of SHL, tested 0.005-1.28 mg/mL.
The subject of data set [2] is gastrointestinal membrane. Briefly: Gastrointestinal membrane toxicity by morphological observation. Type of data set: in vivo. The conditions noted are these: rat. Put shortly:
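Male Sprague–Dawley rats (~250 g) given SHL with or without absorption enhancers by oral gavage. After 8 h exposure, stomach, jejunum and colon were sectioned, with two sections per tissue on each slide. Sections were HE-stained and examined microscopically for mucosal morphology.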

For data set [3] the following is noted: enhancement of FD4 absorption; ref 17 (Gao et al., 2008); cited from earlier work.

With `NC(=O)c1ncn([C@@H]2O[C@H](CO)[C@@H](O)[C@H]2O)n1` [ribavirin, Ribavirin], the “inhibition rate on influenza virus” value in data set [1] is “remarkable increase in inhibition rate”.

In the case of `CCCCCCCCCC(=O)[O-].[Na+]` [sodium caprate], the “concentration safe for the Caco-2 cells” value in the data set with Caco-2 cells is recorded as “up to 0.64 mg/mL”. Also, the “damage in the small intestine” value in data set [2] (oral with SHL, 150 mg/kg) is on record as “significant damage in the small intestine”. Besides, the “change in the morphology of the gastrointestinal membrane” value in data set [2] (oral with SHL, 25, 50, 100 mg/kg, 8 h exposure) is reported as “did not cause any significant change”. The “damage in the gastro and colon tissues” value in data set [2] (oral with SHL, different dosages (25-150 mg/kg)) was “no significant damage”.

Turning to chitosan hexamer, the “concentration at which absorption enhancing effect is almost saturable” value in data set [3] is recorded as ~0.5 % (w/v).
